The values that follow come from ChEMBL document CHEMBL3397022, “Absolute structures and bioactivities of euryspongins and eurydiene obtained from the marine sponge Euryspongia sp. collected at Iriomote Island” (Bioorg Med Chem, 2015).

The structures appear in SMILES notation. A value given as a limit tells only on which side of the number the result lay.

One assay deals with Jurkat. The assay is described as follows: Cytotoxicity against human Jurkat cells after 48 hrs by MTT assay. The format is cell-based. The method in brief: (§1)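 Cells grown exponentially in RPMI-1640 with 10% FBS, penicillin and streptomycin at 37 °C, 5.0% CO2. Seeding: HCT-15 at 1.0 × 10^4 cells/well, Jurkat at 2.0 × 10^4 cells/well. Samples added in MeOH and incubated 48 h at 37 °C. MTT and lysis solution (40% DMF, 20% SDS, 2.0% acetic acid, 0.030% HCl) added, then shaken overnight at room temperature. Read at 570 nm.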
Background: Formazan colour is commonly taken as a measure of viable cells.

The target of assay [1] is T1, Tyrosine-protein phosphatase non-receptor type 1 (Homo sapiens, UniProt P18031).
T1 sequence (P18031 whole entry): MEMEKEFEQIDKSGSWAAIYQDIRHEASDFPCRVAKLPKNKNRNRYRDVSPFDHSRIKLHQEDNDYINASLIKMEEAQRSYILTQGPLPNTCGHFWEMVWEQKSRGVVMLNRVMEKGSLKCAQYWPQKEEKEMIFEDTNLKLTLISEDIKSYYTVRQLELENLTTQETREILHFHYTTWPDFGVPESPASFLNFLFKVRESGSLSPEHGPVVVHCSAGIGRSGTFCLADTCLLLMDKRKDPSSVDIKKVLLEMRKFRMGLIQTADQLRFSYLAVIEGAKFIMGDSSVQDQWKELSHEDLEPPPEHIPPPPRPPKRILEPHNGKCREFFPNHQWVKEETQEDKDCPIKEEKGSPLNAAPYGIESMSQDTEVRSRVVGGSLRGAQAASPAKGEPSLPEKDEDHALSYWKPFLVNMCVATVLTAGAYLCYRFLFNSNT
As to the kind of experiment: Inhibition of PTP1B (unknown origin) using pNPP as substrate incubated for 10 mins prior to substrate addition measured after 30 mins by microplate reader analysis.

Assay [2] is described as follows: Cytotoxicity against human HCT15 cells after 48 hrs by MTT assay. It counts as cell-based. Particulars: HCT-15, 48 h. An outline of the steps:
as §1

A short description of assay [3]: Cytotoxicity against human HuH7 cells […] by MTT assay. It counts as cell-based. As to conditions: Huh-7. An outline of the steps:
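Huh-7 MTT assay: after sample treatment, MTT (5.0 mg/mL stock in saline) added for 90 min at 37 °C. Plate centrifuged at 300 × g for 5 min and supernatant removed. Cells solubilized in 0.040 N HCl in 2-propanol. Absorbance read at 590 nm; survival (%) calculated relative to untreated control.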

On to `C=C/C=C(/CO)c1cc(O)ccc1O`, for which the IC50 (in the assay on Jurkat; in assay [1]; in assay [2]) was above 50 µM throughout.

As to `C=C/C=C1/CO[C@]2(OC)CC[C@@H](O)[C@@H](O)[C@@H]12`, the IC50 (in the assay with Jurkat; in assay [1]; in assay [2]) was above 40 µM in each case.

As for `CC1=C[C@@H]2CC(C)(C)[C@H]1C[C@@H](O)C1=CC(=O)O[C@H]12`, the IC50 (with Jurkat; in assay [1]; in assay [2]) was above 40 µM each time.

Take `CC1=C[C@@H]2CC(C)(C)[C@H]1/C=C\c1ccoc12` [REL-DEHYDROEURYSPONGIN A]: the results for the IC50 (in the assay with Jurkat; in assay [3]; in assay [2]) were above 45 µM, above 100 µM and above 45 µM, respectively.

For `CO[C@@]12OC(=O)C=C1[C@H](O)C[C@H]1C(C)=C[C@@H]2CC1(C)C`, the IC50 (with Jurkat; in assay [1]; in assay [2]) was above 35 µM each time.

As for `CC1=C[C@@H]2CC(C)(C)[C@H]1C[C@@H](O)c1ccoc12`, the IC50 with Jurkat was above 40 µM; in assay [1], above 40 µM; in assay [3] it was above 100 µM; in assay [2], above 40 µM.

What is called IC50 is the concentration at which inhibition is half-maximal. The low end stands for greater potency in that assay, the high end for weaker potency in that assay.
